In ChEMBL document CHEMBL4411278, “Discovery of potent and selective inhibitors of the Escherichia coli M1-aminopeptidase via multicomponent solid-phase synthesis of tetrazole-peptidomimetics” (Eur J Med Chem, 2019):
pIC50: −log10 of the molar value. Active and inactive are the calls of the source. The calls are words filed in the database; no cut-off is given here.

Experiments:
[1] = Cytotoxicity against mouse P3X63Ag assessed as reduction in cell viability after 6 hrs by MTT assay
Procedure, shortened: (§1)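 P3X63Ag murine myeloma cells were grown in DMEM-F12 with 10% FCS at 37°C, 5% CO2. For the assay they were plated in serum-free DMEM-F12 and exposed to compounds for 3, 6 or 20 h. After a PBS wash, cells got MTT for 3 h and crystals were dissolved in DMSO. Absorbance was read at 450 nm (620 nm reference), and viability calculated as 100×At/Ac versus untreated cells.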

[2] = Cytotoxicity against mouse P3X63Ag assessed as reduction in cell viability at 50 uM after 20 hrs by MTT assay relative to control; procedure, shortened: as §1
Escherichia coli [3] = experiment: Growth inhibition of Escherichia coli BL21 up to 100 uM after 3 to 20 hrs by spectrophotometric analysis; assay type: functional, organism-based
Procedure, shortened: (§2)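 E. coli BL21 was inoculated at 1% from an overnight culture into LB. Compounds were added at eight concentrations (0.781–100 μM) from DMSO serial dilutions, with DMSO and 200 μg/mL ampicillin controls; four replicates. Plates were held at 37°C and raised to 42°C at 6 h. A595 was read at 0, 3, 6 and 20 h and normalized to the DMSO control (100% growth).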

[4] = Haemolytic activity in human erythrocytes assessed as induction of hemolysis at 100 uM after 20 hrs relative to control; assay type: cell-based, Erythrocyte; details: read-out: Activity
Procedure, shortened: (§3)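 Fresh human red blood cells were washed and resuspended in 145 mM NaCl, 10 mM Tris-HCl pH 7.4, adjusted so full lysis with Na2CO3 gives A540 ≈0.7. Cells were incubated with compounds for 3, 6 or 20 h, with untreated and 1% DMSO controls. Supernatant haemoglobin was measured after centrifugation.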

[5] = Cytotoxicity against mouse P3X63Ag assessed as reduction in cell viability after 3 hrs by MTT assay; procedure, shortened: as §1
[6] = Cytotoxicity against mouse P3X63Ag assessed as reduction in cell viability at 50 uM after 3 hrs by MTT assay relative to control; procedure, shortened: as §1
[7] = Cytotoxicity against mouse P3X63Ag assessed as reduction in cell viability after 20 hrs by MTT assay; procedure, shortened: as §1
[8] = Selectivity index, ratio of IC50 for M1 aminopeptidase in porcine kidney cortex microsomes to IC50 for recombinant Escherichia coli M1 aminopeptidase
[9] = (§4) Inhibition of recombinant Escherichia coli M1 aminopeptidase using Leu-pNA as substrate preincubated for 15 mins followed by substrate addition
Procedure, shortened: (§5)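 Recombinant ePepN (partially purified by ion exchange) or porcine kidney cortex microsomal APN was pre-incubated 15 min at 25°C with inhibitor in DMSO (final ≤2% v/v), then 75 μM Leu-pNA (~1 KMapp) was added. Buffer was 50 mM Tris-HCl pH 8.0. A405 was read every 15 s for 3 min. Doses were double serial dilutions over 0.781–100 μM, and IC50 came from a logistic fit of residual activity (vi/v0); at least triplicate.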

Escherichia coli [10] = experiment: as §4; procedure, shortened: as §5
Erythrocyte [11] = experiment: Haemolytic activity in human erythrocytes assessed as induction of hemolysis after 20 hrs; assay type: cell-based; procedure, shortened: as §3
Escherichia coli [12] = experiment: Reversible inhibition of recombinant Escherichia coli M1 aminopeptidase using Leu-pNA as substrate preincubated for 15 mins followed by substrate addition; procedure, shortened: as §5
[13] = Cytotoxicity against mouse P3X63Ag assessed as reduction in cell viability at 50 uM after 6 hrs by MTT assay relative to control; procedure, shortened: as §1
Erythrocyte [14] = experiment: Haemolytic activity in human erythrocytes assessed as induction of hemolysis after 6 hrs; assay type: cell-based; procedure, shortened: as §3
Erythrocyte [15] = experiment: Haemolytic activity in human erythrocytes assessed as induction of hemolysis after 3 hrs; assay type: cell-based; procedure, shortened: as §3
[16] = Inhibition of M1 aminopeptidase in porcine kidney cortex microsomes using Leu-pNA as substrate preincubated for 15 mins followed by substrate addition; design: species or system Sus scrofa
Escherichia coli [17] = experiment: Growth inhibition of Escherichia coli BL21 after 20 hrs by spectrophotometric analysis; assay type: functional, organism-based; details: BL21, BL21, 20 h; procedure, shortened: as §2
Escherichia coli [18] = experiment: Growth inhibition of Escherichia coli BL21 after 3 to 6 hrs by spectrophotometric analysis; assay type: functional, organism-based; procedure, shortened: as §2
Escherichia coli [19] = experiment: Noncompetitive inhibition of recombinant Escherichia coli M1 aminopeptidase assessed as Vmax for substrate at 6.25 uM using Leu-pNA as substrate preincubated for 15 mins followed by substrate addition by Lineweaver-Burk double reciprocal plot analysis (reference value: 125 10^-3OD/min)
Escherichia coli [20] = experiment: Noncompetitive inhibition of recombinant Escherichia coli M1 aminopeptidase assessed as Km for substrate at 3.125 uM using Leu-pNA as substrate preincubated for 15 mins followed by substrate addition by Lineweaver-Burk double reciprocal plot analysis (reference value: 120 umol/L)
Escherichia coli [21] = experiment: Noncompetitive inhibition of recombinant Escherichia coli M1 aminopeptidase assessed as Km for substrate at 1.56 uM using Leu-pNA as substrate preincubated for 15 mins followed by substrate addition by Lineweaver-Burk double reciprocal plot analysis (reference value: 120 umol/L)
Escherichia coli [22] = experiment: Noncompetitive inhibition of recombinant Escherichia coli M1 aminopeptidase assessed as Vmax for substrate at 1.56 uM using Leu-pNA as substrate preincubated for 15 mins followed by substrate addition by Lineweaver-Burk double reciprocal plot analysis (reference value: 125 10^-3OD/min)
Escherichia coli [23] = experiment: Noncompetitive inhibition of recombinant Escherichia coli M1 aminopeptidase assessed as Vmax for substrate at 3.125 uM using Leu-pNA as substrate preincubated for 15 mins followed by substrate addition by Lineweaver-Burk double reciprocal plot analysis (reference value: 125 10^-3OD/min)
Escherichia coli [24] = experiment: Noncompetitive inhibition of recombinant Escherichia coli M1 aminopeptidase assessed as Km for substrate at 6.25 uM using Leu-pNA as substrate preincubated for 15 mins followed by substrate addition by Lineweaver-Burk double reciprocal plot analysis (reference value: 120 umol/L)
[25] = (§6) Inhibition of recombinant Escherichia coli M1 aminopeptidase using Leu-pNA as substrate preincubated for 45 mins followed by substrate addition; details: in the assay text read “15 mins” for “45 mins”
Procedure, shortened: (§7)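 The time to reach inhibition equilibrium was tested by pre-incubating recombinant ePepN with inhibitor for 5, 10, 15, 30 or 45 min at 25°C. Residual activity was then measured on 75 μM Leu-pNA in 50 mM Tris-HCl pH 8.0, reading A405 continuously against a DMSO control.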

Escherichia coli [26] = experiment: as §6; procedure, shortened: as §7
Escherichia coli [27] = experiment: Reversible inhibition of recombinant Escherichia coli M1 aminopeptidase using Leu-pNA as substrate preincubated for 45 mins followed by substrate addition; details: in the assay text read “15 mins” for “45 mins”; procedure, shortened: as §7

| SMILES | pIC50 [9] | inhibition (Escherichia coli [10]) | inhibition (Escherichia coli [12]) | further results |
| --- | --- | --- | --- | --- |
| O=C(O)[C@H](Cc1c[nH]c2ccccc12)NC(c1ccco1)c1nnnn1C1CCCCC1 (some centres not stated) | 5.66 | Dose-dependent effect | Active | pIC50 [1]: < 4.00; Activity [2]: <= 50%; growth inhibition (GI) (Escherichia coli [3]): inactive; hemolysis at 20 h, 100 µM [4]: 40%; pIC50 [5]: < 4.00; Activity [6]: <= 60%; pIC50 [7]: 4.00; Ratio IC50 [8]: 909; HC20 (Erythrocyte [11]): 55 µM; Activity [13]: <= 50%; HC20 (Erythrocyte [14]): 70 µM; HC20 (Erythrocyte [15]): 80 µM; pIC50 [16]: 2.70 |
| CC(C)C[C@H](NC(=O)[C@@H](O)[C@H](N)Cc1ccccc1)C(=O)O [UBENIMEX] | 5.15 |  |  | growth inhibition (GI) (Escherichia coli [3]): inactive |
| O=C(O)[C@H](Cc1c[nH]c2ccccc12)NC(c1ncc[nH]1)c1nnnn1C1CCCCC1 (some centres not stated) | 4.32 | Dose-dependent effect | Active |  |
| COc1ccc(C(N[C@@H](Cc2ccc(OCc3ccccc3)cc2)C(=O)O)c2nnnn2C2CCCCC2)cc1 (some centres not stated) | 5.85 | Dose-dependent effect | Active | pIC50 [1]: 4.00; Activity [2]: <= 50%; pIC50 (Escherichia coli [17]): > 4.00; hemolysis at 20 h, 100 µM [4]: 40%; pIC50 [5]: < 4.00; pIC50 (Escherichia coli [18]): > 4.30; Activity [6]: <= 60%; pIC50 [7]: 4.00; Ratio IC50 [8]: 1130; HC20 (Erythrocyte [11]): 65 µM; Activity [13]: <= 50%; HC20 (Erythrocyte [14]): 70 µM; HC20 (Erythrocyte [15]): > 100 µM; pIC50 [16]: 2.80 |
| COc1ccc(C(N[C@H](C(=O)O)C(C)C)c2nnnn2Cc2ccccc2)cc1 (some centres not stated) | < 3.00 |  |  | growth inhibition (GI) (Escherichia coli [3]): inactive |
| CC(C)[C@H](NCc1nnnn1Cc1ccccc1)C(=O)O | 4.33 | Dose-dependent effect | Active |  |
| O=C(O)[C@H](Cc1c[nH]c2ccccc12)NC(c1ccco1)c1nnnn1Cc1ccccc1 (some centres not stated) |  |  |  | pIC50 [1]: < 4.00; Vmax (Escherichia coli [19]): 23.3 mOD/min; growth inhibition (GI) (Escherichia coli [3]): inactive; hemolysis at 20 h, 100 µM [4]: 15%; Km (Escherichia coli [20]): 69.3 µM; pIC50 [5]: < 4.00; Km (Escherichia coli [21]): 71.3 µM; Vmax (Escherichia coli [22]): 45.5 mOD/min; Vmax (Escherichia coli [23]): 34.5 mOD/min; pIC50 [7]: < 4.00; Ratio IC50 [8]: 23500; HC20 (Erythrocyte [11]): > 100 µM; Km (Escherichia coli [24]): 61.4 µM; pIC50 [25]: 6.59; inhibition (Escherichia coli [26]): Dose-dependent effect; HC20 (Erythrocyte [14]): > 100 µM; HC20 (Erythrocyte [15]): > 100 µM; pIC50 [16]: 2.21; inhibition (Escherichia coli [27]): Active |
| COc1ccc(C(N[C@@H](Cc2c[nH]c3ccccc23)C(=O)O)c2nnnn2C2CCCCC2)cc1 (some centres not stated) | 3.20 | Dose-dependent effect | Active |  |
| CC(C)[C@H](NC(c1ncc[nH]1)c1nnnn1CCCc1ccccc1)C(=O)O (some centres not stated) | 3.33 | Dose-dependent effect | Active |  |
| O=C(O)[C@H](Cc1ccccc1)NC(c1ccco1)c1nnnn1C1CCCCC1 (some centres not stated) | 4.39 | Dose-dependent effect | Active |  |
| CC(C)[C@H](NC(c1ncc[nH]1)c1nnnn1C1CCCCC1)C(=O)O (some centres not stated) | 3.90 | Dose-dependent effect | Active |  |
| O=C(O)[C@H](Cc1ccccc1)NC(c1ccco1)c1nnnn1Cc1ccccc1 (some centres not stated) | 4.77 | Dose-dependent effect | Active |  |
| CC(C)[C@H](NC(c1ncc[nH]1)c1nnnn1Cc1ccccc1)C(=O)O (some centres not stated) | 4.15 | Dose-dependent effect | Active |  |
| COc1ccc(C(N[C@@H](Cc2c[nH]c3ccccc23)C(=O)O)c2nnnn2Cc2ccccc2)cc1 (some centres not stated) | 5.14 | Dose-dependent effect | Active |  |

Continued by rising pIC50 [9], values first:

| pIC50 [9] | inhibition (Escherichia coli [10]) | inhibition (Escherichia coli [12]) | SMILES | further results |
| --- | --- | --- | --- | --- |
| 3.77 | Dose-dependent effect | Active | CC(C)[C@H](NCc1nnnn1CCCc1ccccc1)C(=O)O |  |
| 3.80 | Dose-dependent effect | Active | COc1ccc(C(N[C@H](C(=O)O)C(C)C)c2nnnn2CCCc2ccccc2)cc1 (some centres not stated) |  |
| 3.96 | Dose-dependent effect | Active | O=C(O)[C@H](Cc1c[nH]c2ccccc12)NCc1nnnn1C1CCCCC1 |  |
| 4.05 | Dose-dependent effect | Active | COc1ccc(C(N[C@H](C(=O)O)C(C)C)c2nnnn2C2CCCCC2)cc1 (some centres not stated) |  |
| 4.36 | Dose-dependent effect | Active | O=C(O)[C@H](Cc1ccc(OCc2ccccc2)cc1)NCc1nnnn1C1CCCCC1 |  |
| 4.57 | Dose-dependent effect | Active | CC(C)[C@H](NC(c1cccnc1)c1nnnn1C1CCCCC1)C(=O)O (some centres not stated) |  |
| 4.60 | Dose-dependent effect | Active | O=C(O)[C@H](Cc1c[nH]c2ccccc12)NC(c1ncc[nH]1)c1nnnn1Cc1ccccc1 (some centres not stated) |  |
| 4.66 | Dose-dependent effect | Active | O=C(O)[C@H](Cc1c[nH]c2ccccc12)NC(c1cccnc1)c1nnnn1C1CCCCC1 (some centres not stated) |  |
